In ChEMBL document CHEMBL5316289, “Structure-Based Rational Design of Small α-Helical Peptides with Broad-Spectrum Activity against Multidrug-Resistant Pathogens” (J Med Chem, 2023):
Activity calls are given as the source filed them. No cut-off for these calls is given here.

Key:
[1] = tested on: HEK293; assay: Antiproliferative activity human HEK293 cells assessed as reduction in cell viability at 250 ug/ml incubated for 24 hrs by MTS assay; type: functional; conditions: dose 250 µg/ml
Outline: (§1)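 Cells seeded at 10,000 per well 24 h before treatment. Media: MRC-5 and HEK293 in DMEM with 10% FBS; HepaRG in William's E with GlutaMAX; HEKa in Dermal Cell Basal medium plus keratinocyte growth kit. Peptide at 10–250 μg/mL in triplicate for 24 h, 37 °C, 5% CO2. MTS added for 2 h, then A490 read. Survival is blank-corrected OD as % of untreated control.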

[2] = tested on: Escherichia coli; assay: Bactericidal activity against […] Escherichia coli ATCC BAA 2452 assessed as inhibition of bacterial growth at MIC to 4 times of MIC by Time kill assay; type: functional, organism-based; conditions: time 4.0 hrs, TDE = time-dependent effect
Outline: (§2)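 Aliquots taken every 30 min for 4 h and plated on agar for viable colony counts. Two independent experiments in triplicate.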

[3] = tested on: Staphylococcus aureus; assay: Antibacterial activity against methicillin resistant Staphylococcus aureus ATCC BAA 1556 assessed as fold increase in MIC incubated for 24 hrs in presence of Na+ ions by CLSI based broth microdilution method; type: functional
Outline: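 CLSI broth microdilution. Overnight cultures diluted in cation-adjusted Mueller Hinton broth to 10^6 CFU/mL, mixed 1:1 with 2-fold serial peptide dilutions, 24 h at 37 °C. […] MIC is the lowest concentration inhibiting growth. Three independent assays in triplicate.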

[4] = tested on: HEK293; assay: Antiproliferative activity human HEK293 cells assessed as reduction in cell viability at 50 ug/ml incubated for 24 hrs by MTS assay; type: functional; conditions: dose 50 µg/ml; outline: as §1
[5] = tested on: Cell membrane; assay: Induction of membrane disruption in bacterial inner membrane mimic DOPC/DOPG (7:3) large unilamellar vesicles assessed as induction of dye leakage at 50 ug/ml measured after 100 mins by calcein dye based analysis; type: subcellular; conditions: dose 50.0 µg/ml
Outline: (§3)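 LUVs loaded with calcein: DOPC/DOPG 7:3 w/w (bacterial mimic) or DOPC/cholesterol 10:1 w/w (mammalian mimic). Mixed 1:1 by volume with peptide at 5, 10, 20, 30 or 50 μg/mL. Fluorescence (ex 490/em 520 nm) read every 10 min for 100 min. Leakage expressed relative to 10% Triton X-100 lysis (100%), after subtracting liposome background. Triplicate.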

[6] = Antiproliferative activity human HEKa cells assessed as reduction in cell viability at 250 ug/ml incubated for 24 hrs by MTS assay; type: functional; conditions: dose 250 µg/ml; outline: as §1
[7] = tested on: Cell membrane; assay: Induction of membrane disruption in bacterial inner membrane mimic DOPC/DOPG (7:3) large unilamellar vesicles assessed as induction of dye leakage measured upto 100 mins by calcein dye based analysis; type: subcellular; conditions: dose 5-50 µg/ml; outline: as §3
[8] = tested on: Cell membrane; assay: Induction of membrane disruption in bacterial inner membrane mimic DOPC/DOPG (7:3) large unilamellar vesicles assessed as induction of dye leakage at 5 ug/ml measured after 100 mins by calcein dye based analysis; type: subcellular; conditions: dose 5.0 µg/ml; outline: as §3
[9] = tested on: Staphylococcus aureus; assay: Bactericidal activity against methicillin resistant Staphylococcus aureus ATCC BAA 1556 assessed as inhibition of bacterial growth at MIC to 4 times of MIC by Time kill assay; type: functional, organism-based; conditions: time 4.0 hrs, TDE = time-dependent effect; outline: as §2
[10] = tested on: Escherichia coli; assay: Antibacterial activity against Escherichia coli ATCC 25922 assessed as fold increase in MIC incubated for 24 hrs in presence of K+ ions by CLSI based broth microdilution method; type: functional
Outline: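 E. coli MICs by CLSI broth microdilution in cation-adjusted Mueller Hinton broth. […] Inoculum was 10^6 CFU/mL with 2-fold serial peptide dilutions, incubated 24 h at 37 °C. MIC is the lowest concentration inhibiting growth. Three independent assays, each in triplicate.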

[11] = tested on: Staphylococcus aureus; assay: Induction of membrane morphological changes in methicillin resistant Staphylococcus aureus ATCC BAA 1556 assessed as cell surface roughening at 4 times of MIC measured after 1 hrs by FE-SEM analysis; type: functional, organism-based
Outline: (§4)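 Methods give 30 min; legend gives 1 h. Washed, fixed in 4% glutaraldehyde in 0.2 M Na-cacodylate for 3 h, dehydrated through graded ethanol, dried with HMDS, Au/Pd-coated (~20 nm) and imaged by SEM. Untreated cells as control.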

[12] = tested on: Staphylococcus aureus; assay: Induction of membrane morphological changes in methicillin resistant Staphylococcus aureus ATCC BAA 1556 assessed as cellular debris formation at 4 times of MIC measured after 1 hrs by FE-SEM analysis; type: functional, organism-based; outline: as §4
[13] = tested on: Escherichia coli; assay: Bactericidal activity against […] Escherichia coli ATCC BAA 2452 assessed as inhibition of bacterial growth at 4 times of MIC incubated for 4 hrs by Time kill assay; type: functional; outline: as §2
[14] = tested on: Escherichia coli; assay: Induction of membrane morphological changes in Escherichia coli ATCC BAA-2452 assessed as cellular debris formation at 4 times of MIC measured after 1 hrs by FE-SEM analysis; type: functional, organism-based
Outline: (§5)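 E. coli ATCC BAA-2452 grown to exponential phase in MHB at 37 °C with shaking, then diluted to 2 × 10^6 CFU/mL. […] Cells were PBS-washed and fixed 3 h in 4% glutaraldehyde in 0.2 M cacodylate. Then ethanol-dehydrated, HMDS-dried, Au/Pd-coated and imaged by FE-SEM. Untreated control.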

[15] = tested on: Escherichia coli; assay: Induction of membrane morphological changes in Escherichia coli ATCC BAA-2452 assessed as cell surface blebs formation at 4 times of MIC measured after 1 hrs by FE-SEM analysis; type: functional, organism-based; outline: as §5
[16] = tested on: Staphylococcus aureus; assay: Induction of membrane morphological changes in methicillin resistant Staphylococcus aureus ATCC BAA 1556 assessed as cell surface wrinkling at 4 times of MIC measured after 1 hrs by FE-SEM analysis; type: functional, organism-based; outline: as §4

Substance	Activity [1] [%]	inhibition [2]	fold change (FC) [3]	Activity [4] [%]	Activity [5] [%]	Activity [6] [%]	Activity [7]	Activity [8] [%]	inhibition [9]	fold change (FC) [10]	Activity [11]	Activity [12]	inhibition (INH) [13] [%]	Activity [14]	Activity [15]	Activity [16]
H-RWLRRWLRWWRR-NH2	<30	Tde	2	<60	80	<30	Dose-Dependent Effect	30	Tde	2	–	–	–	–	–	–
H-KWLKKWLKWWKK-NH2	>60	Tde	2	>75	80	–	Dose-Dependent Effect	30	Tde	2	Active	Active	70	Active	Active	Active
